Measured values reported in ChEMBL document CHEMBL4041471, “neo-Clerodane Diterpenoids and Other Constituents of Salvia filipes” (J Nat Prod, 2016).
The source made the active and inactive calls.

Columns and labels:
Format in all cases: functional, cell-based
U-251 = test: Cytotoxicity against human U251 cells at 20 to 25 uM measured after 48 hrs by SRB assay
Summary of the method: (§1)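 SRB screen in human cancer lines (U-251 glioblastoma, PC-3 prostate, K562 leukemia, HCT-15 colorectal, MCF-7 breast, SKLU-1 lung). 5000−7500 cells per well were preincubated 24 h at 37 °C, 5% CO2, then exposed to compound (20.0 or 25.0 μM) for 48 h. Cells were fixed and stained with sulforhodamine B, and absorbance was read at 515 nm.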

PC-3 = test: Cytotoxicity against human PC3 cells at 20 to 25 uM measured after 48 hrs by SRB assay; summary of the method: as §1
K562 = test: Cytotoxicity against human K562 cells at 20 to 25 uM measured after 48 hrs by SRB assay; summary of the method: as §1
HCT-15 = test: Cytotoxicity against human HCT15 cells at 20 to 25 uM measured after 48 hrs by SRB assay; summary of the method: as §1
MCF7 = test: Cytotoxicity against human MCF7 cells at 20 to 25 uM measured after 48 hrs by SRB assay; summary of the method: as §1
SK-LU-1 = test: Cytotoxicity against human SKLU1 cells at 20 to 25 uM measured after 48 hrs by SRB assay; summary of the method: as §1

Measured: Activity

C[C@@H]1[C@H]2C[C@@]34COC(=O)[C@@H]3CC=C[C@H]4[C@@]13C[C@H](c1ccoc1)O[C@H]3O2
inactive: all assays above

C[C@@H]1[C@@H](C)O[C@@H]2O[C@@H](c3ccoc3)C[C@@]21c1cccc2c1COC2=O
inactive: all assays above

C[C@@H]1[C@H]2C[C@@]34COC(=O)[C@@H]3CC=C[C@H]4[C@@]13C[C@H](C1=CC(O)OC1=O)O[C@H]3O2 (stereo not given in full)
inactive: all assays above

C[C@@]12C[C@@]3(c4ccoc4)O[C@@]14CCC=C1C(=O)OC[C@]14CC[C@]2(C)O3
inactive: all assays above

C[C@@H]1[C@H]2C[C@@]34COC(=O)[C@H]3CC=C[C@H]4[C@@]13C[C@H](C1=CC(=O)OC1O)O[C@H]3O2 (stereo not given in full)
inactive: all assays above

C[C@@H]1[C@H]2C[C@@]34COC(=O)[C@H]3CC=C[C@H]4[C@@]13C[C@H](c1ccoc1)O[C@H]3O2
inactive: all assays above

C[C@@H]1[C@H]2C[C@@]34COC(=O)[C@H]3CC=C[C@H]4[C@@]13C[C@H](C1=CC(O)OC1=O)O[C@H]3O2 (stereo not given in full)
inactive: all assays above

COC1C=C([C@H]2C[C@]34[C@@H](O2)O[C@H](C[C@@]25COC(=O)[C@@H]2CC=C[C@H]53)[C@H]4C)C(=O)O1 (mixture of isomers)
inactive: all assays above

COc1ccc(-c2cc(=O)c3c(O)c(OC)c(OC)cc3o2)cc1O
inactive: all assays above

C[C@@H]1[C@H]2C[C@@]34COC(=O)[C@@H]3CC=C[C@H]4[C@@]13C[C@H](C1=CC(=O)OC1O)O[C@H]3O2 (stereo not given in full)
inactive: all assays above
